KCNK3 inh – human KCNK3 channel inhibition, primary screen. B-score at 10 µM. 0.84% of 340,000 active. CHO-KCNK3 thallium flux, FluxOR fluorescence; hits give low values. AID 602410;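 active = B-score under library mean minus 4 SD, starting fluorescence ratio at most library mean plus 5 SD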;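 also: more negative B-score means stronger inhibition of thallium flux through KCNK3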
KCNQ1 act – potentiates or activates the human KCNQ1 potassium channel | 0.35% of 310,000 active | AID 2648 | CHO-K1 KCNQ1, thallium flux FluxOR fluorescence; hits give high values | B-score at 10 µM;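 active = fluorescence ratio B-score, a plate-corrected score, at least three library SD, with initial intensity B-score within 5 SD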
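System: Stable KCNQ1 CHO-K1 line | Incubation: 90 min dye loading and 20 min compound exposure, both at room temperature | Measure: Ratio B score | Medium: Assay buffer for compound exposure, DMSO matched across wells | Compound dosing: Single-concentration screen | Probe or stimulus: K+/Tl+ depolarizing stimulus | Measured by: Kinetic FluxOR fluorescence, 10 s baseline plus 110 s post-stimulus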
Kir21 inh – blocks the mouse Kir2.1 inward-rectifier potassium channel; HEK293-Kir2.1, FluxOR thallium flux fluorescence; hits give low values; 0.85% of 310,000 active; B-score at 10 µM; P35561;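 active = fluorescence ratio B-score at or below minus 3 SD of library scores, with starting-brightness B-score within 2 SD, cut at about -4.2 in these data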;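 also: channel flux triggered by added potassium and thallium sulfate stimulus; B-score of peak minus minimum fluorescence over baseline after thallium stimulus; more negative B-score means stronger Kir2.1 block with less thallium influx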
Target sequence (P35561 whole entry, looked up): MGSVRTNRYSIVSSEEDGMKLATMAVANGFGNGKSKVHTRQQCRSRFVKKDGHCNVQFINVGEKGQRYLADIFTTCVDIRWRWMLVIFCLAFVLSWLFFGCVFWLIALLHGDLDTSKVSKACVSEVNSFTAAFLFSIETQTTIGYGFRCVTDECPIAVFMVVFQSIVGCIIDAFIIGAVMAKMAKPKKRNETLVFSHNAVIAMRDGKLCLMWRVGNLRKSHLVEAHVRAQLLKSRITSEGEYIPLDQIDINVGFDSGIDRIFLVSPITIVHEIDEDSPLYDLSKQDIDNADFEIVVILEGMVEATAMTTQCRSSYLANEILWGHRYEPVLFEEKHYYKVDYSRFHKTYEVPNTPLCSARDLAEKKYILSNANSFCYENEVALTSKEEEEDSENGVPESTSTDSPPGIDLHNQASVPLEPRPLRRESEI
KCNQ1 block – human KCNQ1 channel inhibition; CHO-K1 KCNQ1, FluxOR thallium flux fluorescence; hits give high values; B-score at 10 µM; 1.3% of 310,000 active; P51787;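 active = compounds whose thallium flux B-score, printed positive for inhibition, exceeds three library SD while starting fluorescence stays within three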;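 also: channel opened by potassium depolarization with thallium stimulus after 20 min compound exposure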
hERG protect – shields human hERG channel from block by proarrhythmic agents; Q12809; CHO-hERG, FluxOR thallium flux, dofetilide IC70 present; activation (rescue from dofetilide block), less the hit threshold, % at 10 µM; 0.51% of 310,000 active;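 active = activation above the mean of controls blocked by dofetilide plus 5 SD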;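 also: thallium influx through hERG after potassium depolarization seen as dye fluorescence rise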
KCNK9 block – human KCNK9 channel inhibition; AID 488922; B-score at 10 µM; HEK293 KCNK9, FluxOR thallium flux fluorescence; hits give low values; Q9NPC2; 1.2% of 310,000 active;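 active = ratio B-score over 3 SD below the library mean, with starting fluorescence within 5 SD of its mean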;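 also: negative B-score means less thallium flux so channel inhibition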
Numbers without * were called inactive; i = inactive; nt = no result shown. Only some compounds are listed: those with a hit (about 3.7% of all), similar ones and a draw of the others.

SMILES	KCNK3 inh	KCNQ1 act	Kir21 inh	KCNQ1 block	hERG protect	KCNK9 block
CN1CC(=O)N/C1=N\C(=O)Nc1ccc(O)cc1	i	i	-1.01	i	-7.8	i
OC(CNC1CCCC1)COc1ccccc1Br (stereo not drawn)	i	i	-0.01	i	-2.7	i
CCc1cc2c(=O)n(CCC(C)C)c(=S)[nH]c2s1	i	35*	1.28	i	25.8*	i
Cc1ccc(-c2nnc(SCC(=O)NC3CCCC3)n2C)cc1	i	i	-0.01	i	-6.7	i
CCC1CCCCN1Cc1ccc(OC)c(C)c1C (stereo not drawn)	i	i	-0.74	i	5.3*	i
COc1ccc(S(=O)(=O)N2CCOC2CNC(=O)C(=O)NCc2ccccn2)cc1C (stereo not drawn)	i	i	1.23	i	1.7	i
Cc1ccsc1C1Nc2ccccc2-c2nc3ccccc3n21 (stereo not drawn)	i	i	-0.26	i	-1.5	i
O=C(COC(=O)c1ccc2c(c1)OCO2)Nc1nc(-c2ccccc2)cs1	i	i	0.94	i	-1.4	i
CCCCC(=Nc1ccccc1OC)C1=C(O)CC(c2ccccc2)CC1=O (stereo not drawn)	i	i	-1.52	7*	-11.8	i
CN1CCN(Cc2cc(=O)oc3cc4c(cc23)CCC4)CC1	i	i	-1.88	i	-3.9	i
O=C(CNC(=O)c1ccccc1Cl)NCCc1cccs1	i	nt	nt	nt	nt	nt
Cc1noc(C)c1CSCC(=O)Nc1ccccc1N1CCCCC1	i	i	-9.95*	i	-19.1	i
N=c1sccn1CC(=O)Nc1cc(Cl)ccc1Oc1ccccc1	i	i	-4.79*	i	-12.1	i
CCOC(=O)Cc1csc(NC(=S)NC(=O)c2ccc(Cl)cc2)n1	i	17*	1.48	i	7.3*	i
O=C(N/N=C/c1cc(Br)ccc1O)c1ccncc1	i	i	1.66	i	-19.6	i
Cc1ccc(C(C)C)c(OCCCN2CCc3ccccc3C2)c1	i	i	-9.02*	i	-7.7	i
Cc1sc(NC(=O)c2ccco2)c(C(c2ccccc2)N2CCC(C)CC2)c1C (stereo not drawn)	i	i	-0.67	i	-12.7	-6.99*
CCOc1ccc(-c2csc(/C(C#N)=C\c3ccc(O)c([N+](=O)[O-])c3)n2)cc1	i	i	0.65	6*	-15.6	i
CCOc1cccc2sc(N(CCN(C)C)C(=O)c3cc4ccccc4cc3OC)nc12	i	i	-1.63	9*	-10.9	i
COc1ccc(-c2c(C)c3ccc(OCC(C)=O)cc3oc2=O)cc1	nt	i	-0.72	i	5.7*	i
CCOc1ccccc1N1CCN(C(=O)c2cc(-c3cc(OC)ccc3OC)nc3ccccc23)CC1	i	i	-1	6*	-18.5	i
COc1ccc(NC2=C(C(C)=O)C(c3ccc(N(C)C)cc3)C(C(C)=O)C(C)(O)C2)cc1 (stereo not drawn)	i	i	0.05	i	-6.6	i
CN(C)CCNC(=O)c1ccc(COc2ccc(Cl)cc2Cl)cc1	i	i	-4.85*	i	-27.0	i
CN(C)S(=O)(=O)c1ccc(Cl)c(NC(=O)CNC2(C)CCS(=O)(=O)C2)c1 (stereo not drawn)	i	nt	nt	nt	nt	nt
COc1ccc(NC(=O)c2oc3ccccc3c2NC(=O)c2ccco2)c(OC)c1	i	i	0.04	i	-10.9	-7.76*
SMILES	KCNK3 inh	KCNQ1 act	Kir21 inh	KCNQ1 block	hERG protect	KCNK9 block
CCOC(=O)Cc1csc(NC(=S)NC(=O)c2ccc([N+](=O)[O-])cc2)n1	i	i	1.81	i	-8.8	i
CN(c1ccc(F)cc1)S(=O)(=O)c1ccc(Cl)c(C(=O)Nc2ccc3c(c2)CCC3)c1	i	i	0.9	i	-11.2	-6.9*
C(=C\c1ccccc1)/CSc1nnc(-c2cnccn2)n1Cc1ccco1	i	i	-5.27*	i	-10.8	i
CC(=O)c1ccc2c(c1)c(C#N)c1ccccc1[n+]2[O-]	i	i	-4.21	11*	-22.6	i
Fc1ccc(CSc2nnc(-c3cnccn3)n2Cc2ccco2)cc1	i	i	-0.54	i	-4.7	i
O=C(NCCc1ccc(Cl)cc1)C1COc2ccccc2O1 (stereo not drawn)	i	i	-4.74*	i	-3.1	i
CCc1ccc(NC(=O)C(=O)NNC(=O)COc2cccc(OC)c2)cc1	i	28*	-1.54	i	7.2*	i
CC(C)CCC(CCNCc1ccccn1)c1ccc2c(c1)OCO2 (stereo not drawn)	i	i	-7.2*	i	-16.5	i
CC(=C/c1ccccc1)/C=N/NC(=O)c1nnn(-c2nonc2N)c1CN1CCC(C)CC1	i	i	-1.76	i	-10.5	i
C/C(N)=C(/C#N)C(=O)COC(=O)CC1CCCC1	i	i	-0.13	i	-8.8	i
CC1=C(SCc2ccccc2)C(=O)c2ccccc2C1=O	i	nt	nt	nt	nt	nt
O=C(C=Cc1ccccc1O)c1ccccc1O	i	nt	nt	nt	nt	nt
O=C(Nc1nc2ccsc2c(=O)s1)c1ccc(F)cc1	i	i	-0.96	i	-9.4	i
CCOc1ccc(NC(=O)COc2ccc(OC)cc2)cc1	i	i	-1.33	i	-7.5	i
CCN1CCN(C(=O)c2ccc3c(c2)N(Cc2ccccc2F)C(=O)c2ccccc2S3(=O)=O)CC1	i	i	-0.86	i	-11.7	i
N#Cc1c(NC(=O)/C=C/C(=O)O)sc2c1CCN(Cc1ccccc1)C2	i	i	-3.18	6*	-12.3	i
COc1ccc(C(=O)C2CCCN(Cc3cc(C)c(O)c(C)c3)C2)c(OC)c1 (stereo not drawn)	i	i	-1.54	i	-6.0	i
N#CC(C#N)=Cc1c(N2CCN(c3ccccc3)CC2)nc2ccccn2c1=O	i	i	-0.12	i	-7.6	i
CCN(CC)C(=O)c1sc2nc(-c3cccs3)cc(-c3cccs3)c2c1N	i	i	-0.06	7*	-14.6	-9.25*
O=C(Cc1ccccc1)NC1CCN(S(=O)(=O)c2ccc(C(=O)O)cc2)CC1	i	i	0.12	i	6.1*	i
COC(=O)c1ccc(C(=O)OC)c(NC(=O)CCc2ccc(C)o2)c1	i	i	1.28	i	45.2*	i
Cc1c(Br)cnn1C(C)C(=O)N1CCN(c2ccccc2F)CC1 (stereo not drawn)	i	nt	nt	nt	nt	nt
